ROMK primary = ROMK potassium channel modulators, primary screen, cell-based, thallium flux, MLSMR library; ATP-sensitive inward rectifier potassium channel 1 (Homo sapiens), P48048; Tet-inducible ROMK, thallium flux fluorescence; actives lie on both sides; B-score at 10 µM; actives 2% (n = 130,000); AID 1918, 2009;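 active = signal ratio slope over the read window, or its plate-corrected B-score, at least 3 SD from the plate mean, either direction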;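 also: B-score of the F/F0 ratio slope over 7 to 12 s after thallium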
Target sequence (P48048 whole entry, looked up): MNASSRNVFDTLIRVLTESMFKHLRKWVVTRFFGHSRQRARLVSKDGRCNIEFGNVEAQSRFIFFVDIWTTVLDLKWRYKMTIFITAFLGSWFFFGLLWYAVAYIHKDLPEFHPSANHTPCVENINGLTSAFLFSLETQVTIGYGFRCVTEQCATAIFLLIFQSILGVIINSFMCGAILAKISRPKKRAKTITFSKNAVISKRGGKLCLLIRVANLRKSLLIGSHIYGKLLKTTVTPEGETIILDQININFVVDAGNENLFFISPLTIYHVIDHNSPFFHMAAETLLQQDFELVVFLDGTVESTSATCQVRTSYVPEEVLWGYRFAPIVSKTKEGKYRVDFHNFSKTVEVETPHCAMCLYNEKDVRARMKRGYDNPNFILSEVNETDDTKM
Pf gamet viab = late stage P. falciparum gametocyte viability inhibitors, primary screen, ATP luminescence, HTS; P. falciparum stage V gametocytes, 24 h; inhibition, % at 10.9 µM; actives 0.065% (n = 150,000); AID 743093, 2013;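 active = inhibition above the mean plus 3 SD of compounds within the control limits, set per campaign, cut at about 38% in these data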;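 also: 0% = DMSO wells and 100% = medium only without gametocytes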
Calb biofilm kill = clotrimazole potentiators killing C. albicans biofilm, primary screen, 4-compound mixtures | inhibition, % at 7.6 µM | C. albicans biofilm persisters + clotrimazole, fluorescence viability; primary screen in compound mixtures of four per well | actives 0.02% (n = 120,000);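 active = inhibition above 30.3% in the primary screen of four-compound pools, then above 30% when the compound was retested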;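 also: compounds exposed to preformed 24 h biofilms for 48 h; 0% = untreated biofilm control and 100% = clotrimazole plus chlorhexidine kill blank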
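System: C. albicans CAF4-2 wild-type biofilms; Medium: RPMI/MOPS medium, pH 7.0; Reagent: Clotrimazole, 50 µg/mL; Times: biofilm formation 24 h, compound exposure 48 h, 37 °C; Detection: 2-h Alamar Blue fluorescence, 535/590 nm excitation/emission; Evaluation: percent inhibition of biofilm viability.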
* hit, by the source's call; nt = no result given. Many of the other results were omitted from the sample, so hits are more common in it than they were.

SMILES	ROMK primary	Pf gamet viab	Calb biofilm kill
Cc1nn(-c2ccccc2)c(N2CCCC2)c1C=O	-0.223	40.0*	8.1
CSC1=NSC2=NC(=O)/C(=C/c3coc4ccccc4c3=O)C(=N)N12	nt	-23.1	10.4
O=C(O)c1cccc(Sc2cc(Cl)ccc2C(=O)O)c1	nt	-12.2	nt
CCNC(=S)N(CCO)Cc1cc2cc3c(cc2[nH]c1=O)OCO3	nt	-6.5	nt
C=CCn1c(CSCc2ccc(Cl)cc2)nnc1SCC(=O)NCc1ccccc1	-3.05*	nt	nt
CCc1ccc(NC(=O)C(=O)NNC(=O)COc2cccc(OC)c2)cc1	2.78*	4.6	19.8
CCc1ccc(/C=C2/C(=O)N(c3ccccc3)C(=S)N2CC(=O)OC)s1	nt	-5.8	4.1
N#C/C(=C/c1ccc(-c2ccccc2)o1)c1nc(-c2cccs2)cs1	-5.34*	-18.0	13.1
CSC(=S)N/N=C/c1ccccc1	6.17*	-26.4	7.2
Cc1ccc(-n2c(SCC(=O)Nc3cccc(S(=O)(=O)NC4=NCCCCC4)c3)nc3ccccc3c2=O)cc1	nt	5.5	22.4
CS(=O)(=O)N1CCC(C(=O)Nc2cccc(Br)c2)CC1	nt	11.7	nt
CN1CCN(c2c([N+](=O)[O-])cnc3ccccc23)CC1	nt	-10.3	nt
N/C(Cc1ccc([N+](=O)[O-])cc1)=N\OC(=O)CC1CCCCC1	-0.784	59.1*	4.9
CC(C)C[C@H](NC(=O)Nc1ccc2c(c1)OCCO2)C(=O)O	nt	7.1	30.6
Cc1cc(/C=N/NC(=O)c2ccccc2F)c(C)n1-c1ccccc1	4.19*	-6.1	8.7
CC(=O)/C(=N\Nc1ccccc1)Sc1cccc2cccnc12	-0.0796	nt	18.1
COc1ccc(/C=N/NC(=S)SC)cc1OC	1.72	19.6	3.8
CCOC(=O)/C(N=Nc1c(C)n(C)n(-c2ccccc2)c1=O)=C(\C)O	nt	64.6*	22.1
CC(C)N(C(C)C)S(=O)(=O)c1ccc(NC(=O)c2cnccn2)cc1	nt	-21.6	nt
CCOc1ccccc1NC(=O)CN(c1ccc(Cl)cc1)S(C)(=O)=O	nt	-6.8	nt
O=c1cc(N2CCCCC2)c(-c2ccccc2)nn1Cc1ccccc1	-3.07*	12.1	18.7
COc1cc2c3nnc(-c4ccc(F)cc4)c-3cn(Cc3ccccc3F)c2cc1OC	-3.95*	5.3	11.3
O=C(Nc1nc(-c2cc(F)ccc2F)cs1)c1ccccn1	1.29*	-4.6	6.6
CCCCN(CC)c1nc(N)c2c(N)nc(OCC)cc2c1C#N	-0.945	5.5	nt
CC(C)(C)/C(O)=C/c1nc2ccccc2[nH]c1=O	nt	-10.3	7.4
SMILES	ROMK primary	Pf gamet viab	Calb biofilm kill
Nc1nc(NC(=O)c2ccccc2)nn1-c1ccccc1	-0.132	57.7*	13.3
Nn1c(-c2ccccc2)nc2cc(Cl)ccc2c1=O	nt	3.5	nt
COC(=O)COc1ccc(C(=O)Cn2c(NCCCO)nc3ccccc32)cc1	nt	-6.9	nt
Cc1cc2cc(CNC(=O)C(C)Oc3ccccc3)ccc2n1C (centres undefined)	1.23	9.9	7.1
Cc1csc(NC(=O)CSc2nnc(NC(=O)COc3ccc(Cl)cc3)s2)n1	nt	9.0	3.1
O=C(c1cc(F)c(F)cc1Cl)N1CCCc2ccccc21	nt	7.4	nt
O=C(NNC(=O)C(Cl)Cl)c1cnn(-c2ccccc2)c1C(F)(F)F	nt	-8.8	25.0
COc1ccc(CN2CCc3ccccc3C2)c(OC)c1	nt	-1.7	14.8
Cc1cc(N)n2ncc(-c3ccc(Cl)cc3)c2n1	nt	-36.8	nt
COc1ccc(C(=O)Nn2c(CC(C)C)nc3cc(Cl)ccc3c2=O)c(OC)c1	nt	-10.8	nt
CSC(C1CCCC1)n1nnc2ccccc21 (centres undefined)	nt	-26.1	nt
CC(C)N(C(=S)Nc1cccc(S(=O)(=O)N(C)C)c1)c1ccccc1	nt	14.4	20.8
NC1=NC(=Nc2cccc(S(N)(=O)=O)c2)c2ccccc21	nt	-0.4	27.4
S=c1[nH]cnc2scc(-c3ccccc3)c12	6.15*	-6.7	12.9
COCc1cccc(C2=CC(=O)C[C@H](c3ccc(F)cc3)C2)c1	nt	16.4	nt
Cc1sc2nc(CN3CCOCC3)[nH]c(=S)c2c1C	8.62*	2.6	-4.9
CC(Oc1ccc(Br)cc1)c1nc2c3ccccc3nc(=S)n2[nH]1 (centres undefined)	2.91*	3.9	5.2
COc1ccc(C(CCNCc2ccc(F)cc2)c2ccc(F)cc2)cc1 (centres undefined)	-3.12	-8.5	15.1
Cc1[nH]c(-c2ccccn2)nc(=S)c1Cl	3.54*	-6.5	11.4
CCOc1ccc(C2C=C(c3ccccc3)Nc3ncnn32)cc1 (centres undefined)	-2.66*	nt	nt
NC(=O)CC(NC(=O)Cc1cccc2ccccc12)c1ccc(NCCc2ccccc2F)c([N+](=O)[O-])c1 (centres undefined)	nt	19.8	15.8
CC(=O)Cc1nsc(NC(=O)c2ccc(Br)o2)n1	nt	2.2	17.4
O=C(c1ccco1)N1CCN(S(=O)(=O)Cc2ccccc2Cl)CC1	0.48	9.1	15.2
CCN(CC)S(=O)(=O)c1ccc(N2CCOCC2)c(NC(=O)c2c3c(nc4ccccc24)CCC3)c1	nt	33.3	15.1
Nc1ccc(S(=O)(=O)N2CCCC2)cc1Cl	nt	-10.8	17.9
SMILES	ROMK primary	Pf gamet viab	Calb biofilm kill
COc1ccc(N2CCN(C(=S)NC(=O)c3cccs3)CC2)c([N+](=O)[O-])c1	3.45*	-3.0	7.9
O=C(Nc1nc(=O)c2ccccc2s1)c1ccccc1	2.96*	nt	nt
N=c1c2c(-c3ccccc3)c(-c3ccccc3)n(Cc3ccco3)c2ncn1Cc1ccccc1	-4.84*	11.8	nt
O=C1NC(Cc2c[nH]c3ccccc23)C(=O)N1CCOc1ccc(F)cc1 (centres undefined)	nt	-21.0	nt
COc1cc2oc3ccccc3c2cc1N(CC(=O)N(C)C)S(=O)(=O)c1ccccc1	-0.37	-13.9	nt
FC(F)(F)c1ccc(-n2cnc3ccccc32)nc1	nt	-5.6	nt
Cc1sc2ncnc(N3CCN(c4ncccn4)CC3)c2c1C	-1.45	nt	nt
Cc1nnc2c3ccccc3c(-c3cccc4ccccc34)nn12	-0.42	nt	nt
COc1ccc(/C=C/C(=O)Nc2cc(S(=O)(=O)N3CCOCC3)ccc2C)cc1OC	-0.464	nt	0.7
C=CCNC(=O)N[C@@H](Cc1ccccc1)C(=O)OC	nt	-0.5	8.2
Cc1ccc(CNC(=O)C2CCN(S(=O)(=O)N3CCCCC3)CC2)cc1	-0.4	40.1*	15.5
Cc1ccc2ccc(C(Nc3cccc(C(F)(F)F)c3)c3cccnc3)c(O)c2n1 (centres undefined)	0.605	39.0*	2.4
Fc1ccc(Nc2ccnc(Nc3ccc(F)cc3)n2)cc1	nt	9.5	-8.9
CC(C)c1ccc(/C=C2\Oc3c(ccc(O)c3CN3CCN(C)CC3)C2=O)cc1	-6.63*	0.2	11.3
COc1cc2oc3ccccc3c2cc1N(CC(=O)N1CCCCC1)S(=O)(=O)c1ccc(C)cc1	-4.89*	13.6	nt
N#C/C(=C/c1ccc(N2CCCCC2)o1)C(=O)Nc1ccc2ccccc2c1	nt	14.4	16.6
COC(=O)C1=C(c2ccc(OC)cc2)OC(=O)C1(C)C	nt	-19.5	nt
COc1cc2c3nnc(-c4ccccc4)c-3cn(Cc3ccccc3F)c2cc1OC	-6.76*	10.4	12.9
CC(NC(=O)/C(C#N)=C/c1ccco1)c1ccccc1 (centres undefined)	nt	12.4	8.9
O=c1c2ccc(Cl)cc2nc(-c2cccc(C(F)(F)F)c2)n1O	1.55	-15.2	nt
[O-][n+]1onc2c3ccnnc3ccc21	nt	7.9	nt
O=c1c2ccccc2oc2cc(-c3ccc(CN4CCOCC4)cc3)ccc12	nt	8.4	nt

Compound activity: PubChem BioAssay, several laboratories
